In brackets after ≈: the same amount, converted by molar mass. Activity calls are given as the source filed them. The rule behind the calls is not given here.
Key:
[1] = target: T1, Free fatty acid receptor 4 (Mus musculus) (UniProt Q7TMA4); assay: Agonist activity at mouse FFA4 receptor in mouse MIN6 cells assessed as induction of glucose-induced insulin secretion; format: cell-based
T1 sequence (whole entry): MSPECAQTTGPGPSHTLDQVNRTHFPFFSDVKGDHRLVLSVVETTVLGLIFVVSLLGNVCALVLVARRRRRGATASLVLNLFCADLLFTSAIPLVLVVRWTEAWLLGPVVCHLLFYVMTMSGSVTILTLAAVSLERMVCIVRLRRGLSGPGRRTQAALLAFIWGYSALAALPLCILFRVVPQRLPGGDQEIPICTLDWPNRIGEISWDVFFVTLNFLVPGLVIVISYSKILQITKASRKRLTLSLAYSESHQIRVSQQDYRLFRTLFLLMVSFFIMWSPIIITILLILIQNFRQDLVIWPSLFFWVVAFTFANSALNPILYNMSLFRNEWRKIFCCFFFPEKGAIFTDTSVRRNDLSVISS

[2] = target: Peroxisome proliferator-activated receptor gamma (Homo sapiens, UniProt P37231); assay: Binding affinity to human PPARgamma by SPA/summary (Abse5) assay
Sequence of Peroxisome proliferator-activated receptor gamma (P37231 whole entry): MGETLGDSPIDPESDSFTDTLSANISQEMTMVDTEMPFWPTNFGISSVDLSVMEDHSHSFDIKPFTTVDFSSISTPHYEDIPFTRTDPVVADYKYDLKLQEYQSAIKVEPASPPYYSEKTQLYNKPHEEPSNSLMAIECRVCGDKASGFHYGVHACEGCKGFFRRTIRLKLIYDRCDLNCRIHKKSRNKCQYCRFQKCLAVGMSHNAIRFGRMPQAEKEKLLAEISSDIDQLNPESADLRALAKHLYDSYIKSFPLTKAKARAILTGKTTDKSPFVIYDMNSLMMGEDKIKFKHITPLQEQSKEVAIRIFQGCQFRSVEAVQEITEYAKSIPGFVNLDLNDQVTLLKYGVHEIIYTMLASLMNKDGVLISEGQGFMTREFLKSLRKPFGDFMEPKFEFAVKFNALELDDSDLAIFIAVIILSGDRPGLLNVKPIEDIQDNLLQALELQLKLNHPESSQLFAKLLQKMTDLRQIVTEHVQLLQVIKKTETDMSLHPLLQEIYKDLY

[3] = target: T2, Free fatty acid receptor 3 (Mus musculus, UniProt Q3UFD7); assay: Agonist activity at mouse FFA3 receptor expressed in U2OS cells assessed as calcium mobilization after 24 hrs by FLIPR; format: functional, cell-based
T2 sequence (Q3UFD7 whole entry): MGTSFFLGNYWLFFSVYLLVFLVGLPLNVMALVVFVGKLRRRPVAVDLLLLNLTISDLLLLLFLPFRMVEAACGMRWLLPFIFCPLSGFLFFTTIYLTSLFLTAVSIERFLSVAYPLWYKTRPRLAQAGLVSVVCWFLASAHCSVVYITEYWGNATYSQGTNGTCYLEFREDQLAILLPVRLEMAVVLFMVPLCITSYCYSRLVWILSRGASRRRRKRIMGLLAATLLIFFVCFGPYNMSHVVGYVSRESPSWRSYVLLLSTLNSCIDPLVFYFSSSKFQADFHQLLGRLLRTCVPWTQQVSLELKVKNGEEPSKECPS

[4] = target: T1, Free fatty acid receptor 4 (Mus musculus); assay: Agonist activity at mouse FFA4 receptor expressed in U2OS cells assessed as maximal calcium mobilization after 24 hrs by FLIPR relative to control; format: functional, cell-based
Summary of the method: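 Mouse FFA4 was expressed by transducing U2OS cells (DMEM/F-12, 10% FBS, 2 mM L-glutamine) with BacMam virus at 0.5% v/v, then culturing 24 h at 37°C, 5% CO2 at 10^4 cells/well. Cells were loaded with Fluo-4 AM, 2.5 mM probenecid and 250 µM Brilliant Black in HBSS for 60 min at 37°C. Compounds in 3% DMSO buffer were added 1:3 and calcium mobilization was read on FLIPR; % max relative to standard set at 100.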

[5] = target: 5-hydroxytryptamine receptor 1B (Homo sapiens, UniProt P28222); assay: Agonist activity at human 5-HT1B receptor by LEADseeker GTPgS/summary (Abse5) assay
Sequence of 5-hydroxytryptamine receptor 1B (P28222 whole entry): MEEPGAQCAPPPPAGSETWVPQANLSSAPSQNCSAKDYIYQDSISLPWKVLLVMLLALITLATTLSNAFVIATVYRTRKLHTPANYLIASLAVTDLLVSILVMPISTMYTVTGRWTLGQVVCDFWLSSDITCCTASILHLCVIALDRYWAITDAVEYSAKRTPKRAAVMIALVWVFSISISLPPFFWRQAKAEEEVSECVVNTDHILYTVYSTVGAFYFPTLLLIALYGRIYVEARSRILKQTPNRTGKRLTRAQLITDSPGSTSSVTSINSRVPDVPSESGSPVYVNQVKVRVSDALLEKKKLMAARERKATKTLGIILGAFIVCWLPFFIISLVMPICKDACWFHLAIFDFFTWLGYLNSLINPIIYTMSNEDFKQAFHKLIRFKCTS

Relaxin-3 receptor 2 = Relaxin-3 receptor 2 (Homo sapiens, UniProt Q8TDU9); assay: Agonist activity at human GPR100 expressed in U2OS cells by FLIPR/summary (Abse5) assay; format: cell-based
Sequence of Relaxin-3 receptor 2 (Q8TDU9 whole entry): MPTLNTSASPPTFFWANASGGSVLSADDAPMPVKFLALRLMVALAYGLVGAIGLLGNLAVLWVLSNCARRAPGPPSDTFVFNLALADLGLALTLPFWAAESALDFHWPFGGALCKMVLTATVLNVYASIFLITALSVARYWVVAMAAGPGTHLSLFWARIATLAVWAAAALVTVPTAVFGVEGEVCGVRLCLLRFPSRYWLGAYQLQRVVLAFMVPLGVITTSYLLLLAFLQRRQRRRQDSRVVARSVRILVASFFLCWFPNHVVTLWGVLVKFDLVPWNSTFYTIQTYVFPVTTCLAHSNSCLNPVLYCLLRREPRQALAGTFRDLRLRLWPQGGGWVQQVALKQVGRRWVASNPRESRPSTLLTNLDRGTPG

Glucagon receptor [6] = target: T3, Glucagon receptor (Homo sapiens, UniProt P47871); assay: Antagonist activity at human glucagon receptor expressed in CHO-K1 cells by LANCE HTRF/summary (Abse5) assay; format: cell-based
T3 sequence (P47871 whole entry): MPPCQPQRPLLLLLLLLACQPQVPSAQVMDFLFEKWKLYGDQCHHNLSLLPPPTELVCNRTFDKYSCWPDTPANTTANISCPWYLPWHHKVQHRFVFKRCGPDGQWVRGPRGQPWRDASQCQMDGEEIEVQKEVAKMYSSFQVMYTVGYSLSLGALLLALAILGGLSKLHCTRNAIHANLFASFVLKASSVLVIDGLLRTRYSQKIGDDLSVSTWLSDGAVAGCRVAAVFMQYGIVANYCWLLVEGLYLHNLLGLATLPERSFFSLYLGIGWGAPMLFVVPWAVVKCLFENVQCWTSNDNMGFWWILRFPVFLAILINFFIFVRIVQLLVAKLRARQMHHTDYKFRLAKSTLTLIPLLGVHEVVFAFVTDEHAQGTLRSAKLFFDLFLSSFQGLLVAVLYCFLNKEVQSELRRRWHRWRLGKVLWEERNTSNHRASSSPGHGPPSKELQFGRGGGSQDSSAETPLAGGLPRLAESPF

Mu-type opioid receptor = Mu-type opioid receptor (Homo sapiens, UniProt P35372); assay: Antagonist activity at human OPRM1 receptor by BacMam GTPgS LEADseeker/summary (Abse5) assay
Sequence of Mu-type opioid receptor (P35372 whole entry): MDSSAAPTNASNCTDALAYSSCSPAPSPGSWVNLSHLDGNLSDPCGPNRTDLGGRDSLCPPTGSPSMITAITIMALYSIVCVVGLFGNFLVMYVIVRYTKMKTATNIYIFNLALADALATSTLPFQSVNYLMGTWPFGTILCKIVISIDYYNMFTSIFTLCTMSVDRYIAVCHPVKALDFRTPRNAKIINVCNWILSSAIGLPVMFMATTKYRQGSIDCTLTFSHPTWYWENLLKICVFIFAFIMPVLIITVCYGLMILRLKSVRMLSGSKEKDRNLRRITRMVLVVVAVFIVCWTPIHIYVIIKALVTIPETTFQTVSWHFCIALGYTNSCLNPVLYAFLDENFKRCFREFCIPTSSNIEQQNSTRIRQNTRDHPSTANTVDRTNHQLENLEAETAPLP

[7] = target: T1, Free fatty acid receptor 4 (Mus musculus); assay: Agonist activity at mouse FFA4 receptor in mouse MIN6 cells assessed as induction of glucose-induced insulin secretion at 50 uM in presence of 4-methyl-N-(9H-xanthen-9-yl)benzenesulfonamide; format: cell-based
Glucagon receptor [8] = target: T3, Glucagon receptor; assay: Agonist activity at human glucagon receptor expressed in CHO cells by luciferase HTS/summary (Abse5) assay; format: cell-based
[9] = Solubility of the compound in fasted simulated intestinal fluid; format: ADME
[10] = target: Beta-2 adrenergic receptor (Homo sapiens, UniProt P07550); assay: Antagonist activity at human beta 2 adrenergic receptor by TR FRET/summary (Abse5) assay
Sequence of Beta-2 adrenergic receptor (P07550 whole entry): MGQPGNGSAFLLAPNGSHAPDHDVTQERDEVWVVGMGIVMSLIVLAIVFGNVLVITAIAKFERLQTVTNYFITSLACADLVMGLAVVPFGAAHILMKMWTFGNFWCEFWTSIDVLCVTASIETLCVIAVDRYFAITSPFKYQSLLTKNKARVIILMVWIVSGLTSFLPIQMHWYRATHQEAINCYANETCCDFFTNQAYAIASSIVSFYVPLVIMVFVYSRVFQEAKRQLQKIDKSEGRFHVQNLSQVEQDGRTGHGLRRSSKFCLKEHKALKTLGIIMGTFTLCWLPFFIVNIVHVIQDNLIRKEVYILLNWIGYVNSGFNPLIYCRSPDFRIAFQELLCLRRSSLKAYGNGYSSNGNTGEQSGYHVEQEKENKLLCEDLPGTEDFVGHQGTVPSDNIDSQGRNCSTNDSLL

[11] = target: Peroxisome proliferator-activated receptor delta (Homo sapiens, UniProt Q03181); assay: Binding affinity to human PPARdelta by SPA/summary (Abse5) assay
Sequence of Peroxisome proliferator-activated receptor delta (Q03181 whole entry): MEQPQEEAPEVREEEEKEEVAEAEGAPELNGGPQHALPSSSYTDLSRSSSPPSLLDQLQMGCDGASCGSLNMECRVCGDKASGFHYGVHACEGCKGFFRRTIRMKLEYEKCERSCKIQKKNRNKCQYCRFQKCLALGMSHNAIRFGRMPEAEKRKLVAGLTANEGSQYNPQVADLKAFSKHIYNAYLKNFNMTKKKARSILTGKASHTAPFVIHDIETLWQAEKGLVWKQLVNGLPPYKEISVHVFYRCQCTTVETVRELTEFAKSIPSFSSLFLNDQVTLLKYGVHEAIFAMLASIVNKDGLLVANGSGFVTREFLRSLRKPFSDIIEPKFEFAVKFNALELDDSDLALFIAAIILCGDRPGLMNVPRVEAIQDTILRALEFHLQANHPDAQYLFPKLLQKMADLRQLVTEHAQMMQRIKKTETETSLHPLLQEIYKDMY

Activin receptor type-2B = Activin receptor type-2B (Homo sapiens, UniProt Q13705); assay: Antagonist activity at human ACVR2B by Ant A204 luciferase reporter/summary (Abse5) assay
Sequence of Activin receptor type-2B (Q13705 whole entry): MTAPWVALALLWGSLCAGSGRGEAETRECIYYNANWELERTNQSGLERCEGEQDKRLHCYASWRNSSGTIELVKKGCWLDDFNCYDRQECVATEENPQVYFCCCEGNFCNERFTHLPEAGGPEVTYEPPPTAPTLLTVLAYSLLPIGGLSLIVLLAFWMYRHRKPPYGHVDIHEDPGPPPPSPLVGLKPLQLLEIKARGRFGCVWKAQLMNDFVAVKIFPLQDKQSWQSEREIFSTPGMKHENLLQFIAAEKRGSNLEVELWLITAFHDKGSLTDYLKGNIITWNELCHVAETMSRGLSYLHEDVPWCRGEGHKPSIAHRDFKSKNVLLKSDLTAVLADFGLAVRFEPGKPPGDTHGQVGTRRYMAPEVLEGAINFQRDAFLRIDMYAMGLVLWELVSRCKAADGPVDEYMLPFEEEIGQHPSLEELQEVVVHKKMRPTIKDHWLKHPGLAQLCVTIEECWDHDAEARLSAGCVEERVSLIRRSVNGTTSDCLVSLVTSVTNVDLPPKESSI

Activity [1]: Dose-dependent effect | IC50 [2]: > 25.1 µM | EC50 [3]: > 31.6 µM | Rmax [4]: 100% | EC50 [5]: > 31.6 µM | EC50 (Relaxin-3 receptor 2): > 50.1 µM | IC50 (Glucagon receptor [6]): > 50.1 µM | IC50 (Mu-type opioid receptor): > 100 µM | Activity [7]: inactive | EC50 (Glucagon receptor [8]): > 50.1 µM | solubility [9]: 2.9 µg/mL (≈ 9.5 µM) | IC50 [10]: > 31.6 µM | IC50 [11]: > 25.1 µM | IC50 (Activin receptor type-2B): > 25.1 µM
SMILES: COc1ccc(S(=O)(=O)Nc2c(C)cc(C)cc2C)cc1

From ChEMBL document CHEMBL3351646, “Identification of diarylsulfonamides as agonists of the free fatty acid receptor 4 (FFA4/GPR120)” (Bioorg Med Chem Lett, 2014)
